ChEMBL document CHEMBL1123568 (J Med Chem, 1987)
Values after ≈ are worked out from the molar mass of the structure shown.

Tests used:
Format in all cases: functional
Acinetobacter = assay: Antimicrobial activity against the acinetobacter sp. CMX 669 by 2-fold agar dilution method using brain-heart infusion agar.
Escherichia coli [1] = assay: Antimicrobial activity against the Escherichia coli H560 by 2-fold agar dilution method using brain-heart infusion agar.
Procedure, shortened: (§1)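 Read-out is the MIC, found by twofold agar dilution in brain-heart infusion agar. Strains were Escherichia coli H560, Staphylococcus aureus 45 and Staphylococcus aureus ATCC 6538 P.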

Escherichia coli [2] = assay: Antimicrobial activity against the Escherichia coli JUHL by 2-fold agar dilution method using brain-heart infusion agar.
Klebsiella aerogenes = assay: Antimicrobial activity against the enterobacter aerogenes ATCC 13048 by 2-fold agar dilution method using brain-heart infusion agar.; details: ATCC 13048, Brain
Klebsiella pneumoniae = assay: Antimicrobial activity against the klebsiella pneumoniae 8045 by 2-fold agar dilution method using brain-heart infusion agar.
Micrococcus luteus = assay: Antimicrobial activity against the micrococcus luteus 9341 by 2-fold agar dilution method using brain-heart infusion agar.
Pseudomonas aeruginosa [3] = assay: Antimicrobial activity against the Pseudomonas aeruginosa K 799/61 by 2-fold agar dilution method using brain-heart infusion agar.
Pseudomonas aeruginosa [4] = assay: Antimicrobial activity against the Pseudomonas aeruginosa K 799/WT by 2-fold agar dilution method using brain-heart infusion agar.
Enterococcus faecium = assay: Antimicrobial activity against the faecium ATCC 8043 by 2-fold agar dilution method using brain-heart infusion agar.; details: ATCC 8043, Brain
Staphylococcus aureus [5] = assay: Antimicrobial activity against the Staphylococcus aureus 45 by 2-fold agar dilution method using brain-heart infusion agar.; procedure, shortened: as §1
Staphylococcus aureus [6] = assay: Antimicrobial activity against the Staphylococcus aureus ATCC 6538 P by 2-fold agar dilution method using brain-heart infusion agar.; details: ATCC 6538, Brain; procedure, shortened: as §1
[7] = test system: Staphylococcus epidermidis; assay: Antimicrobial activity against the Staphylococcus epidermis 3519 by 2-fold agar dilution method using brain-heart infusion agar.
Streptococcus pyogenes [8] = assay: Antimicrobial activity against the streptococcus pyogenes 2548 by 2-fold agar dilution method using brain-heart infusion agar.
Streptococcus agalactiae = assay: Antimicrobial activity against the streptococcus agalactiae CMX 508 by 2-fold agar dilution method using brain-heart infusion agar.
Streptococcus equinus = assay: Antimicrobial activity against the streptococcus bovis A 5169 by 2-fold agar dilution method using brain-heart infusion agar.
Streptococcus pyogenes [9] = assay: Antimicrobial activity against the streptococcus pyogenes EES 61 by 2-fold agar dilution method using brain-heart infusion agar.

Row | Structure (SMILES) | MIC (Acinetobacter) [µg/mL] | MIC (Escherichia coli [1]) [µg/mL] | MIC (Escherichia coli [2]) [µg/mL] | MIC (Klebsiella aerogenes) [µg/mL] | MIC (Klebsiella pneumoniae) [µg/mL] | MIC (Micrococcus luteus) [µg/mL] | MIC (Pseudomonas aeruginosa [3]) [µg/mL] | MIC (Pseudomonas aeruginosa [4]) [µg/mL] | MIC (Enterococcus faecium) [µg/mL] | MIC (Staphylococcus aureus [5]) [µg/mL] | MIC (Staphylococcus aureus [6]) [µg/mL] | MIC [7] [µg/mL] | MIC (Streptococcus pyogenes [8]) [µg/mL] | MIC (Streptococcus agalactiae) [µg/mL] | MIC (Streptococcus equinus) [µg/mL] | MIC (Streptococcus pyogenes [9]) [µg/mL]
1 | C[C@@H]1COc2c(N3CCN(C)CC3)c(F)cc3c(=O)c(C(=O)O)cn1c23 [DEXTROFLOXACINE] | 9.75 (≈ 27 µM) | 9.75 (≈ 27 µM) | 1.21 (≈ 3.35 µM) | 9.75 (≈ 27 µM) | 1.21 (≈ 3.35 µM) | > 9.75 | 1.21 (≈ 3.35 µM) | 9.75 (≈ 27 µM) | > 9.75 | 9.75 (≈ 27 µM) | 4.8 (≈ 13.3 µM) | 4.8 (≈ 13.3 µM) | > 9.75 | > 9.75 | > 9.75 | > 9.75
2 | C[C@H]1COc2c(N3CCN(C)CC3)c(F)cc3c(=O)c(C(=O)O)cn1c23.C[C@H]1COc2c(N3CCN(C)CC3)c(F)cc3c(=O)c(C(=O)O)cn1c23.O [LEVOFLOXACIN] | 0.3 | 0.04 | 0.07 | 0.07 | < 0.04 | 1.21 | 0.07 | < 0.04 | 0.46 | 0.3 | 0.15 | 0.3 | 0.26 | 1.21 | 1.21 | 0.46
3 | CC1COc2c(N3CCN(C)CC3)c(F)cc3c(=O)c(C(=O)O)cn1c23 (stereo not drawn) [OFLOXACIN] | 0.39 (≈ 1.08 µM) | 0.1 (≈ 0.277 µM) | 0.05 (≈ 0.138 µM) | 0.2 (≈ 0.553 µM) | 0.05 (≈ 0.138 µM) | 3.1 (≈ 8.58 µM) | 0.1 (≈ 0.277 µM) | 0.39 (≈ 1.08 µM) | 0.78 (≈ 2.16 µM) | 0.39 (≈ 1.08 µM) | 0.2 (≈ 0.553 µM) | 0.39 (≈ 1.08 µM) | 0.39 (≈ 1.08 µM) | 1.56 (≈ 4.32 µM) | 1.56 (≈ 4.32 µM) | 0.78 (≈ 2.16 µM)
